From ChEMBL document CHEMBL1132401, “Glycosylation of fluoroquinolones through direct and oxygenated polymethylene linkages as a sugar-mediated active transport system for antimicrobials” (1999)
Values after ≈ are worked out from the molar mass of the structure shown.

Legend:
Enterococcus faecalis [1] = assay: Minimum concentration required to prevent the growth of nonresistant stock strain Enterococcus faecalis 51299 from American Type Culture Collection (ATCC); assay type: functional; conditions: Enterococcus faecalis; read-out: MIC
Procedure, shortened: (§1)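 Agar dilution susceptibility testing per NCCLS guidelines against resistant clinical isolates, with nonresistant ATCC stock strains run as controls. Plates were read at 19–24 h of incubation. MIC reported in µg/mL.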

Klebsiella oxytoca = assay: Minimum concentration required to prevent the growth of cipro resistant (Cipro-R) Klebsiella oxytoca strain A3530
[2] = system: Staphylococcus epidermidis; assay: Minimum concentration required to prevent the growth of multiply resistant Staphylococcus epidermidis (MRSE) and cipro resistant (Cipro-R) coag.-neg. Staph. A0248; assay type: functional; procedure, shortened: as §1
Enterococcus faecalis [3] = assay: Minimum concentration required to prevent the growth of vancomycin resistant (VanA) Enterococcus faecalis strain A0402; assay type: functional; conditions: Enterococcus faecalis; read-out: MIC; procedure, shortened: as §1
[4] = system: Staphylococcus epidermidis; assay: Minimum concentration required to prevent the growth of multiply resistant Staphylococcus epidermidis (MRSE) coag.-neg. Staph. A0245; assay type: functional; procedure, shortened: as §1
Enterococcus faecium [5] = assay: Minimum concentration required to prevent the growth of vancomycin resistant (VanB) Enterococcus faecium strain A1087; assay type: functional; conditions: Enterococcus faecium; read-out: MIC; procedure, shortened: as §1
Pseudomonas aeruginosa [6] = assay: Minimum concentration required to prevent the growth of Pseudomonas aeruginosa strain 28215; assay type: functional
Procedure, shortened: (§2)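 Agar dilution susceptibility testing per NCCLS guidelines, covering clinical isolates (including resistant phenotypes) and nonresistant ATCC stock strains as controls. Plates read after 19–24 h of incubation. MIC reported in μg/mL.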

Enterococcus faecium [7] = assay: Minimum concentration required to prevent the growth of nonresistant stock strain Enterococcus faecium 19434 from American Type Culture Collection (ATCC); assay type: functional; conditions: Enterococcus faecium; read-out: MIC; procedure, shortened: as §2
Escherichia coli [8] = assay: Minimum concentration required to prevent the growth of cipro resistant (Cipro-R) Escherichia coli strain A3228; assay type: functional; procedure, shortened: as §2
Staphylococcus aureus [9] = assay: Minimum concentration required to prevent the growth of multiply resistant (MRSA) and cipro resistant (Cipro-R) Staphylococcus aureus strain A2800; assay type: functional; procedure, shortened: as §1
Staphylococcus aureus [10] = assay: Minimum concentration required to prevent the growth of multiply resistant (MRSA) Staphylococcus aureus strain A0170; assay type: functional; procedure, shortened: as §1
Staphylococcus aureus [11] = assay: Minimum concentration required to prevent the growth of multiply resistant (MRSA) Staphylococcus aureus strain A0171; assay type: functional; procedure, shortened: as §1
Enterococcus faecalis [12] = assay: Minimum concentration required to prevent the growth of vancomycin resistant (VanA) Enterococcus faecalis strain A0401; assay type: functional; conditions: Enterococcus faecalis; read-out: MIC; procedure, shortened: as §1
Staphylococcus aureus [13] = assay: Minimum concentration required to prevent the growth of multiply resistant (MRSA) and cipro resistant (Cipro-R) Staphylococcus aureus strain A2043; assay type: functional; procedure, shortened: as §1
Pseudomonas aeruginosa [14] = assay: Minimum concentration required to prevent the growth of Pseudomonas aeruginosa strain 28245; assay type: functional; procedure, shortened: as §2
Enterococcus faecalis [15] = assay: Minimum concentration required to prevent the growth of vancomycin resistant (VanB) Enterococcus faecalis strain A1081; assay type: functional; conditions: Enterococcus faecalis; read-out: MIC; procedure, shortened: as §1
Staphylococcus aureus [16] = assay: Minimum concentration required to prevent the growth of nonresistant stock strain Staphylococcus aureus 29213 from American Type Culture Collection (ATCC)
Enterococcus faecalis [17] = assay: Minimum concentration required to prevent the growth of high level gentamicin and beta- lactamase resistant (HLGR, BLA+) Enterococcus faecalis strain A0089; assay type: functional; conditions: Enterococcus faecalis; read-out: MIC; procedure, shortened: as §1
Escherichia coli [18] = assay: Minimum concentration required to prevent the growth of cipro resistant (Cipro-R) Escherichia coli strain AA; assay type: functional; procedure, shortened: as §2
[19] = system: Staphylococcus epidermidis; assay: Minimum concentration required to prevent the growth of multiply resistant Staphylococcus epidermidis (MRSE) and cipro resistant (Cipro-R) coag.-neg. Staph. A0247
Escherichia coli [20] = assay: Minimum concentration required to prevent the growth of cipro resistant (Cipro-R) Escherichia coli strain A3529; assay type: functional; procedure, shortened: as §2
Escherichia coli [21] = assay: Minimum concentration required to prevent the growth of nonresistant stock Escherichia coli strain 25922 from American Type Culture Collection (ATCC); assay type: functional; conditions: ATCC25922; procedure, shortened: as §2
Listeria monocytogenes [22] = assay: Minimum concentration required to prevent the growth of Listeria monocytogenes strain A0182; assay type: functional; procedure, shortened: as §2
Listeria monocytogenes [23] = assay: Minimum concentration required to prevent the growth of Listeria monocytogenes strain A0183; assay type: functional; procedure, shortened: as §2
Enterococcus faecium [24] = assay: Minimum concentration required to prevent the growth of vancomycin resistant (VanB) Enterococcus faecium strain A0803; assay type: functional; conditions: Enterococcus faecium; read-out: MIC; procedure, shortened: as §1
[25] = system: Staphylococcus epidermidis; assay: Minimum concentration required to prevent the growth of multiply resistant Staphylococcus epidermidis (MRSE) coag.-neg. Staph. A0244; assay type: functional; procedure, shortened: as §1
Klebsiella pneumoniae = assay: Minimum concentration required to prevent the growth of cipro resistant (Cipro-I) Klebsiella pneumoniae strain AM; assay type: functional; procedure, shortened: as §1
Enterococcus faecalis [26] = assay: Minimum concentration required to prevent the growth of nonresistant stock strain Enterococcus faecalis 29212 from American Type Culture Collection (ATCC); assay type: functional; procedure, shortened: as §1
Enterococcus faecalis [27] = assay: Minimum concentration required to prevent the growth of high level gentamicin and beta- lactamase resistant (HLGR, BLA+) Enterococcus faecalis strain A0090; assay type: functional; procedure, shortened: as §1
Enterococcus faecalis [28] = assay: Minimum concentration required to prevent the growth of vancomycin resistant (VanB) Enterococcus faecalis strain A1079; assay type: functional; procedure, shortened: as §1
[29] = system: Staphylococcus epidermidis; assay: Minimum concentration required to prevent the growth of multiply resistant Staphylococcus epidermidis (MRSE) and cipro resistant (Cipro-R) coag.-neg. Staph. A0247; assay type: functional; procedure, shortened: as §1

## O=C(O)c1cn(C2CC2)c2cc(N3CCN(CCCO[C@@H]4O[C@@H](CO)[C@@H](O)[C@H](O)[C@@H]4O)CC3)c(F)cc2c1=O
Enterococcus faecalis [1]
  MIC: 8 µg/mL (≈ 14.5 µM)
Klebsiella oxytoca
  MIC: > 32 µg/mL
[2]
  MIC: > 32 µg/mL
Enterococcus faecalis [3]
  MIC: 8 µg/mL (≈ 14.5 µM)
[4]
  MIC: 4 µg/mL (≈ 7.25 µM)
Enterococcus faecium [5]
  MIC: 32 µg/mL (≈ 58 µM)
Pseudomonas aeruginosa [6]
  MIC: 4 µg/mL (≈ 7.25 µM)
Enterococcus faecium [7]
  MIC: > 32 µg/mL
Escherichia coli [8]
  MIC: > 32 µg/mL
Staphylococcus aureus [9]
  MIC: > 32 µg/mL
Staphylococcus aureus [10]
  MIC: 4 µg/mL (≈ 7.25 µM)
Staphylococcus aureus [11]
  MIC: 4 µg/mL (≈ 7.25 µM)
Enterococcus faecalis [12]
  MIC: 8 µg/mL (≈ 14.5 µM)
Staphylococcus aureus [13]
  MIC: > 32 µg/mL
Pseudomonas aeruginosa [14]
  MIC: 32 µg/mL (≈ 58 µM)
Enterococcus faecalis [15]
  MIC: 4 µg/mL (≈ 7.25 µM)
Staphylococcus aureus [16]
  MIC: 4 µg/mL (≈ 7.25 µM)
Enterococcus faecalis [17]
  MIC: 8 µg/mL (≈ 14.5 µM)
Escherichia coli [18]
  MIC: > 32 µg/mL
[19]
  MIC: > 32 µg/mL
Escherichia coli [20]
  MIC: > 32 µg/mL
Escherichia coli [21]
  MIC: 0.12 µg/mL (≈ 0.218 µM)
Listeria monocytogenes [22]
  MIC: 8 µg/mL (≈ 14.5 µM)
Listeria monocytogenes [23]
  MIC: 8 µg/mL (≈ 14.5 µM)
Enterococcus faecium [24]
  MIC: 16 µg/mL (≈ 29 µM)
[25]
  MIC: 8 µg/mL (≈ 14.5 µM)
Klebsiella pneumoniae
  MIC: 16 µg/mL (≈ 29 µM)
Enterococcus faecalis [26]
  MIC: 8 µg/mL (≈ 14.5 µM)
Enterococcus faecalis [27]
  MIC: 4 µg/mL (≈ 7.25 µM)
Enterococcus faecalis [28]
  MIC: 8 µg/mL (≈ 14.5 µM)

## O=C(O)c1cn(C2CC2)c2cc(N3CCN(CCO[C@@H]4O[C@@H](CO)[C@@H](O)[C@H](O)[C@@H]4O)CC3)c(F)cc2c1=O
Enterococcus faecalis [1]
  MIC: 16 µg/mL (≈ 29.8 µM)
Klebsiella oxytoca
  MIC: > 32 µg/mL
[2]
  MIC: > 32 µg/mL
Enterococcus faecalis [3]
  MIC: 32 µg/mL (≈ 59.5 µM)
[4]
  MIC: 16 µg/mL (≈ 29.8 µM)
Pseudomonas aeruginosa [6]
  MIC: 32 µg/mL (≈ 59.5 µM)
Enterococcus faecium [7]
  MIC: > 32 µg/mL
Escherichia coli [8]
  MIC: > 32 µg/mL
Staphylococcus aureus [9]
  MIC: > 32 µg/mL
Staphylococcus aureus [10]
  MIC: 4 µg/mL (≈ 7.44 µM)
Staphylococcus aureus [11]
  MIC: 8 µg/mL (≈ 14.9 µM)
Enterococcus faecalis [12]
  MIC: > 32 µg/mL
Staphylococcus aureus [13]
  MIC: > 32 µg/mL
Pseudomonas aeruginosa [14]
  MIC: > 32 µg/mL
Enterococcus faecalis [15]
  MIC: 16 µg/mL (≈ 29.8 µM)
Staphylococcus aureus [16]
  MIC: 16 µg/mL (≈ 29.8 µM)
Enterococcus faecalis [17]
  MIC: > 32 µg/mL
Escherichia coli [18]
  MIC: > 32 µg/mL
Escherichia coli [20]
  MIC: > 32 µg/mL
Escherichia coli [21]
  MIC: 2 µg/mL (≈ 3.72 µM)
Listeria monocytogenes [22]
  MIC: > 32 µg/mL
Listeria monocytogenes [23]
  MIC: > 32 µg/mL
[25]
  MIC: 32 µg/mL (≈ 59.5 µM)
Klebsiella pneumoniae
  MIC: > 32 µg/mL
[29]
  MIC: > 32 µg/mL
Enterococcus faecalis [26]
  MIC: 32 µg/mL (≈ 59.5 µM)
Enterococcus faecalis [27]
  MIC: 32 µg/mL (≈ 59.5 µM)
Enterococcus faecalis [28]
  MIC: 32 µg/mL (≈ 59.5 µM)

## O=C(O)c1cn(C2CC2)c2cc(N3CCN(CCCO[C@@H]4O[C@@H](CO)[C@H](O)[C@H](O)[C@@H]4O)CC3)c(F)cc2c1=O
Enterococcus faecalis [1]
  MIC: 16 µg/mL (≈ 29 µM)
Klebsiella oxytoca
  MIC: > 32 µg/mL
[2]
  MIC: > 32 µg/mL
Enterococcus faecalis [3]
  MIC: 32 µg/mL (≈ 58 µM)
[4]
  MIC: 8 µg/mL (≈ 14.5 µM)
Pseudomonas aeruginosa [6]
  MIC: 16 µg/mL (≈ 29 µM)
Enterococcus faecium [7]
  MIC: > 32 µg/mL
Escherichia coli [8]
  MIC: > 32 µg/mL
Staphylococcus aureus [9]
  MIC: > 32 µg/mL
Staphylococcus aureus [10]
  MIC: 8 µg/mL (≈ 14.5 µM)
Staphylococcus aureus [11]
  MIC: 16 µg/mL (≈ 29 µM)
Enterococcus faecalis [12]
  MIC: 32 µg/mL (≈ 58 µM)
Staphylococcus aureus [13]
  MIC: > 32 µg/mL
Pseudomonas aeruginosa [14]
  MIC: > 32 µg/mL
Enterococcus faecalis [15]
  MIC: 16 µg/mL (≈ 29 µM)
Staphylococcus aureus [16]
  MIC: 16 µg/mL (≈ 29 µM)
Enterococcus faecalis [17]
  MIC: 32 µg/mL (≈ 58 µM)
Escherichia coli [18]
  MIC: > 32 µg/mL
Escherichia coli [20]
  MIC: > 32 µg/mL
Escherichia coli [21]
  MIC: 0.25 µg/mL (≈ 0.453 µM)
Listeria monocytogenes [22]
  MIC: 32 µg/mL (≈ 58 µM)
Listeria monocytogenes [23]
  MIC: 32 µg/mL (≈ 58 µM)
[25]
  MIC: 32 µg/mL (≈ 58 µM)
Klebsiella pneumoniae
  MIC: > 32 µg/mL
[29]
  MIC: > 32 µg/mL
Enterococcus faecalis [26]
  MIC: 16 µg/mL (≈ 29 µM)
Enterococcus faecalis [27]
  MIC: 16 µg/mL (≈ 29 µM)
Enterococcus faecalis [28]
  MIC: 16 µg/mL (≈ 29 µM)
